The term MFC denotes the lowest tested concentration that kills the fungus rather than only halting it. Higher therefore signals weaker fungicidal potency. A word on the MIC: it is the least concentration at which growth counts as inhibited. Low readings indicate greater potency, high ones weaker potency. A word on the MBC: it is the smallest concentration meeting the test's criterion for killing. Read a high MBC as weaker bactericidal potency.

Assay type in all cases: functional
Experiment [1] concerns Aspergillus fumigatus. Nature of the experiment: Antifungal activity against Aspergillus fumigatus at 35 degC after 48 hrs. In short, it runs like this: (§1)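 Fungicidal endpoint (MFC). 0.1 ml from each broth-dilution tube was spread on agar plates and c.f.u. counted after 48 h at 35 °C. MFC was the lowest concentration killing 99.9% of the inoculum.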
Experiment [2] relates to Trichophyton mentagrophytes. Nature of the experiment: Antifungal activity against Trichophyton mentagrophytes at 37 degC after 3 to 4 days by agar dilution method. To be noted: in the assay text read “agar diffusion method” for “agar dilution method”. In short, it runs like this: (§2)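 Agar well diffusion for fungi, compounds in DMSO. Sabouraud agar was adjusted to pH 5.7 and lawned with a saline spore suspension (a loopful in 3 ml). Plates were dried 1 h at 37 °C, then wells were punched. Incubation was 3–4 days at 37 °C, with controls in triplicate. Inhibition zones were measured against controls, with griseofulvin as standard.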
For orientation: In agar dilution the substance is mixed into plates at graded concentrations.

Experiment [3] deals with Candida albicans. Description: Antifungal activity against Candida albicans at 35 degC after 48 hrs by broth dilution method. In short, it runs like this:
(§3)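 Fungal MIC by broth dilution. Two-fold serial dilutions of compound in nutrient broth were inoculated with about 1.6 × 10⁴–6 × 10⁴ c.f.u./ml. Incubation was 48 h at 35 °C. MIC was the lowest concentration arresting fungal growth.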

Experiment [4] concerns Escherichia coli. Nature of the experiment: Antibacterial activity against Escherichia coli ATCC 25922 at 35 degC after 18 to 24 hrs. In short, it runs like this: (§4)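 Bactericidal endpoint (MBC) taken from the broth-dilution MIC tubes. 0.1 ml from each tube was spread on agar plates and c.f.u. counted after 18–24 h. MBC was the lowest concentration completely killing the bacteria.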

Experiment [5] deals with Candida albicans. Description: Antifungal activity against Candida albicans at 37 degC after 3 to 4 days by agar dilution method. In short, it runs like this:
as §2

Experiment [6] deals with Aspergillus fumigatus. Description: Antifungal activity against Aspergillus fumigatus at 37 degC after 3 to 4 days by agar […] method. In short, it runs like this: as §2
The test system of experiment [7] is Klebsiella pneumoniae. Nature of the experiment: Antibacterial activity against Klebsiella pneumoniae ATCC 25922 at 35 degC after 18 to 24 hrs. To be noted: recultured, in the assay text read “Klebsiella pneumoniae (recultured)” for “Klebsiella pneumoniae ATCC 25922”. In short, it runs like this:
as §4

Experiment [8] concerns Escherichia coli. Nature of the experiment: Antibacterial activity against Escherichia coli ATCC 25922 at 37 degC after 24 hrs by disc diffusion method. In short, it runs like this: (§5)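 Disc diffusion on nutrient agar. Plates were spread with 1–2 × […] c.f.u./ml inoculum (0.5 McFarland). Sterile 6.25 mm filter-paper discs were soaked in a known concentration of compound and placed on the agar. Plates were inverted and incubated 24 h at 37 °C. Inhibition zones (mm) were read against solvent and growth controls, with ciprofloxacin as reference.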
In general terms: In agar diffusion tests the substance spreads into inoculated agar from a disc or well.

Experiment [9] has as its system Klebsiella pneumoniae. Description: Antibacterial activity against Klebsiella pneumoniae ATCC 25922 at 37 degC after 24 hrs by disc diffusion method. In short, it runs like this:
as §5

The subject of experiment [10] is Staphylococcus aureus. Description: Antibacterial activity against Staphylococcus aureus ATCC 25923 at 37 degC after 24 hrs by disc diffusion method. In short, it runs like this: as §5
In experiment [11] the test system is Trichophyton mentagrophytes. Nature of the experiment: Antifungal activity against Trichophyton mentagrophytes at 35 degC after 48 hrs by broth dilution method. In short, it runs like this: as §3
A general note: Dilution methods test growth across graded concentrations, often in twofold steps.

The test system of experiment [12] is Trichophyton mentagrophytes. Description: Antifungal activity against Trichophyton mentagrophytes at 35 degC after 48 hrs. In short, it runs like this: as §1
Experiment [13] deals with Pseudomonas aeruginosa. Nature of the experiment: Antibacterial activity against Pseudomonas aeruginosa ATCC 27853 at 37 degC after 24 hrs by broth dilution method. To be noted: ATCC 27853, 24 h. In short, it runs like this:
(§6)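 Broth dilution MIC. Nutrient broth held two-fold serial dilutions of compound and was inoculated with about 5 × 10⁵ c.f.u. of actively dividing bacteria. Cultures ran 24 h at 37 °C, with growth checked visually and spectrophotometrically. MIC was the lowest concentration arresting growth. Ciprofloxacin was the standard.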

The test system of experiment [14] is Pseudomonas aeruginosa. Nature of the experiment: Antibacterial activity against Pseudomonas aeruginosa ATCC 27853 at 37 degC after 24 hrs by disc diffusion method. In short, it runs like this:
as §5

The test system of experiment [15] is Klebsiella pneumoniae. Description: Antibacterial activity against Klebsiella pneumoniae ATCC 25922 at 37 degC after 24 hrs by broth dilution method. To be noted: recultured, in the assay text read “Klebsiella pneumoniae (recultured)” for “Klebsiella pneumoniae ATCC 25922”. In short, it runs like this:
as §6

For experiment [16], the system named is Talaromyces marneffei. Description: Antifungal activity against Penicillium marneffei at 37 degC after 3 to 4 days by agar […] method. In short, it runs like this: as §2
Experiment [17] relates to Talaromyces marneffei. Nature of the experiment: Antifungal activity against Penicillium marneffei at 35 degC after 48 hrs. In short, it runs like this:
as §1

Experiment [18] concerns Candida albicans. Description: Antifungal activity against Candida albicans at 35 degC after 48 hrs. In short, it runs like this: as §1
Experiment [19] relates to Staphylococcus aureus. Description: Antibacterial activity against Staphylococcus aureus ATCC 25923 at 37 degC after 24 hrs by broth dilution method. To be noted: ATCC 25923, 24 h. In short, it runs like this: as §6
For experiment [20], the system named is Staphylococcus aureus. Description: Antibacterial activity against Staphylococcus aureus ATCC 25923 at 35 degC after 18 to 24 hrs. In short, it runs like this:
as §4

In experiment [21] the test system is Escherichia coli. Description: Antibacterial activity against Escherichia coli ATCC 25922 at 37 degC after 24 hrs by broth dilution method. To be noted: ATCC 25922, 24 h. In short, it runs like this:
as §6

The test system of experiment [22] is Pseudomonas aeruginosa. Description: Antibacterial activity against Pseudomonas aeruginosa ATCC 27853 at 35 degC after 18 to 24 hrs. In short, it runs like this:
as §4

Experiment [23] concerns Talaromyces marneffei. Description: Antifungal activity against Penicillium marneffei at 35 degC after 48 hrs by broth dilution method. In short, it runs like this: as §3
Experiment [24] concerns Aspergillus fumigatus. Nature of the experiment: Antifungal activity against Aspergillus fumigatus at 35 degC after 48 hrs by broth dilution method. In short, it runs like this:
as §3

≈ marks a conversion by molar mass, not a printed value. A value given as a limit tells only on which side of the number the result lay.

With `Cc1cc(Cl)ccc1OCc1nnc(-c2cc(F)c(Cl)cc2Cl)o1`, the MFC came out at 6.25 µg/mL (≈ 16.1 µM) in the experiment on Aspergillus fumigatus [1], 25 µg/mL (≈ 64.5 µM) in [12], 6.25 µg/mL (≈ 16.1 µM) in the experiment on Talaromyces marneffei [17] and 6.25 µg/mL (≈ 16.1 µM) with Candida albicans [18]. Besides, the “inhibition zone (IZ)” value in experiment [2] was 22 mm; in the experiment on Candida albicans [5], 28 mm; in the experiment with Aspergillus fumigatus [6] it was 25 mm; in the experiment on Escherichia coli [8], 24 mm; in the experiment with Klebsiella pneumoniae [9], 19 mm; in the experiment on Staphylococcus aureus [10], 20 mm. Besides, the “inhibition zone (IZ)” value amounted to 29 mm in the experiment on Pseudomonas aeruginosa [14] and 19 mm with Talaromyces marneffei [16]. In addition, the MIC (in the experiment on Candida albicans [3]; in [11]; with Pseudomonas aeruginosa [13]; in the experiment with Klebsiella pneumoniae [15]; with Staphylococcus aureus [19]; against Escherichia coli [21]) was 6.25 µg/mL (≈ 16.1 µM) throughout. Moreover, the MIC with Talaromyces marneffei [23] and against Aspergillus fumigatus [24] was 6.25 µg/mL (≈ 16.1 µM) in each case. Further, the minimum bactericidal concentration (MBC) amounted to 12.5 µg/mL (≈ 32.2 µM) against Escherichia coli [4], 6.25 µg/mL (≈ 16.1 µM) in the experiment with Klebsiella pneumoniae [7], 6.25 µg/mL (≈ 16.1 µM) with Staphylococcus aureus [20] and 6.25 µg/mL (≈ 16.1 µM) in the experiment with Pseudomonas aeruginosa [22].

In the case of `Cc1ccccc1OCc1nnc(-c2cc(-c3cc(F)c(Cl)cc3Cl)nc3ccccc23)o1`, the MFC in the experiment on Aspergillus fumigatus [1] was over 100 µg/mL; in experiment [12], 12.5 µg/mL (≈ 26 µM); with Talaromyces marneffei [17] it was over 100 µg/mL; against Candida albicans [18] it was 25 µg/mL (≈ 52 µM). For the same molecule, the “inhibition zone (IZ)” value in experiment [2] amounted to 18 mm; in the experiment on Candida albicans [5] it was 25 mm; in the experiment with Escherichia coli [8] it was 12 mm; with Staphylococcus aureus [10], 12 mm. In addition, the minimal inhibitory concentration (MIC) in the experiment on Candida albicans [3] was 6.25 µg/mL (≈ 13 µM); in experiment [11], 6.25 µg/mL (≈ 13 µM); with Pseudomonas aeruginosa [13], over 100 µg/mL; in the experiment with Klebsiella pneumoniae [15] it was over 100 µg/mL; in the experiment with Staphylococcus aureus [19], 12.5 µg/mL (≈ 26 µM); in the experiment with Escherichia coli [21], 12.5 µg/mL (≈ 26 µM). In addition, the minimum inhibitory concentration (MIC) with Talaromyces marneffei [23] and with Aspergillus fumigatus [24] was over 100 µg/mL throughout. Further, the minimal bactericidal concentration (MBC) against Escherichia coli [4] was 25 µg/mL (≈ 52 µM); in the experiment with Klebsiella pneumoniae [7], over 100 µg/mL; against Staphylococcus aureus [20] it was 25 µg/mL (≈ 52 µM); in the experiment with Pseudomonas aeruginosa [22], over 100 µg/mL. The Activity with Aspergillus fumigatus [6], in the experiment on Klebsiella pneumoniae [9], in the experiment with Pseudomonas aeruginosa [14] and in the experiment with Talaromyces marneffei [16] was over 100 µg/mL throughout.

`Fc1cc(-c2cc(-c3nnc(COc4ccc(Cl)cc4)o3)c3ccccc3n2)c(Cl)cc1Cl`: the MFC was 25 µg/mL (≈ 49.9 µM) in the experiment with Aspergillus fumigatus [1], 12.5 µg/mL (≈ 25 µM) in [12], 12.5 µg/mL (≈ 25 µM) against Talaromyces marneffei [17] and 50 µg/mL (≈ 99.9 µM) against Candida albicans [18]. Also, the “inhibition zone (IZ)” value is given as 15 mm in [2]; 12 mm with Candida albicans [5]; 16 mm in the experiment with Aspergillus fumigatus [6]; 25 mm in the experiment on Escherichia coli [8]; 18 mm in the experiment on Klebsiella pneumoniae [9]; 19 mm in the experiment with Staphylococcus aureus [10]. In addition, the “inhibition zone (IZ)” value with Pseudomonas aeruginosa [14] is listed as 32 mm; in the experiment on Talaromyces marneffei [16], 20 mm. Further, the MIC worked out at 12.5 µg/mL (≈ 25 µM) against Candida albicans [3]; 6.25 µg/mL (≈ 12.5 µM) in experiment [11]; 6.25 µg/mL (≈ 12.5 µM) in the experiment with Pseudomonas aeruginosa [13]; 12.5 µg/mL (≈ 25 µM) in the experiment with Klebsiella pneumoniae [15]; 6.25 µg/mL (≈ 12.5 µM) with Staphylococcus aureus [19]; 6.25 µg/mL (≈ 12.5 µM) against Escherichia coli [21]. For the same molecule, the minimum inhibitory concentration (MIC) in the experiment with Talaromyces marneffei [23] and in the experiment with Aspergillus fumigatus [24] was 6.25 µg/mL (≈ 12.5 µM) each time. Further, the MBC was 6.25 µg/mL (≈ 12.5 µM) in the experiment on Escherichia coli [4], 25 µg/mL (≈ 49.9 µM) against Klebsiella pneumoniae [7], 12.5 µg/mL (≈ 25 µM) in the experiment with Staphylococcus aureus [20] and 25 µg/mL (≈ 49.9 µM) in the experiment on Pseudomonas aeruginosa [22].
